Legend:
[1] = system: HeLa; assay: Cytotoxicity against human HeLa cells after 48 hrs by MTT assay; format: functional, cell-based
How it was run: (§1)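 Cells grown in medium with 10% heat-inactivated FBS, 5% CO2, 37 °C. Compounds given in medium with 1% DMSO at 1.25–20 graded concentrations; 1% DMSO medium served as control. MTT (5 mg/mL) added, formazan dissolved in DMSO, absorbance read at 570/630 nm. Survival expressed relative to negative control. IC50 by Bliss method (n=5), at least three independent experiments, mean ± SD.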

[2] = system: HUVEC; assay: Cytotoxicity against human HUVEC cells after 48 hrs by MTT assay; format: cell-based; how it was run: as §1
[3] = system: NCI-H460; assay: Cytotoxicity against human NCI-H460 cells after 48 hrs by MTT assay; format: functional, cell-based; conditions: NCI-H460, 48 h; how it was run: as §1
[4] = system: HepG2; assay: Cytotoxicity against human HepG2 cells after 48 hrs by MTT assay; format: functional, cell-based; conditions: HepG2, 48 h; how it was run: as §1
[5] = Cytotoxicity against human SMMC-7404 cells after 48 hrs by MTT assay; format: functional, cell-based; conditions: SMMC-7404, 48 h; how it was run: as §1
[6] = system: MGC-803; assay: Cytotoxicity against human MGC803 cells after 48 hrs by MTT assay; format: functional, cell-based; conditions: MGC-803, 48 h; how it was run: as §1

`C[C@H]1[C@H](C)CC[C@]2(C(=O)Nc3cccc4ccccc34)CC[C@]3(C)C(=CC(=O)[C@@H]4[C@@]5(C)C[C@@H](O)[C@H](O)[C@@](C)(CO)[C@@H]5CC[C@]43C)[C@H]12` showed an IC50 [1] of 14 µM, an IC50 [2] greater than 100 µM and an IC50 [3] of 16.6 µM. The IC50 [4] was 21.3 µM, the IC50 [5] was 20.4 µM and the IC50 [6] was 19.9 µM.
For `C[C@H]1[C@H](C)CC[C@]2(C(=O)Nc3cccc(Cl)c3)CC[C@]3(C)C(=CC(=O)[C@@H]4[C@@]5(C)C[C@@H](O)[C@H](O)[C@@](C)(CO)[C@@H]5CC[C@]43C)[C@H]12`, the IC50 [1] was 14.2 µM, the IC50 [2] was greater than 100 µM and the IC50 [3] was 24.4 µM. For the same compound, the IC50 [4] was 11.6 µM, the IC50 [5] was 34.4 µM and the IC50 [6] was 19.4 µM.
Compound `C[C@H]1[C@H](C)CC[C@]2(C(=O)O)CC[C@]3(C)C(=CC[C@@H]4[C@@]5(C)C[C@@H](O)[C@H](O)[C@@](C)(CO)[C@@H]5CC[C@]43C)[C@H]12` [ASIATIC ACID] has an IC50 [1] of 37.3 µM, an IC50 [2] greater than 100 µM and an IC50 [3] of 39.6 µM. For the same compound, the IC50 [4] was 34.9 µM, the IC50 [5] was 40.8 µM and the IC50 [6] was 22.6 µM.
With `Cc1cc(Br)ccc1NC(=O)[C@]12CC[C@@H](C)[C@H](C)[C@H]1C1=CC(=O)[C@@H]3[C@@]4(C)C[C@@H](O)[C@H](O)[C@@](C)(CO)[C@@H]4CC[C@@]3(C)[C@]1(C)CC2` the IC50 [1] was 15.7 µM, the IC50 [2] was greater than 100 µM and the IC50 [3] was 23.8 µM. The IC50 [4] was 22.8 µM, the IC50 [5] was 17 µM and the IC50 [6] was 14.6 µM.
`Cc1ccc(NC(=O)[C@]23CC[C@@H](C)[C@H](C)[C@H]2C2=CC(=O)[C@@H]4[C@@]5(C)C[C@@H](O)[C@H](O)[C@@](C)(CO)[C@@H]5CC[C@@]4(C)[C@]2(C)CC3)cc1` gave an IC50 [1] of 32.5 µM, an IC50 [2] greater than 100 µM and an IC50 [3] of 30.2 µM. For the same compound, the IC50 [4] was 22.6 µM, the IC50 [5] was greater than 100 µM and the IC50 [6] was 14.6 µM.
